This is an account of results in ChEMBL document CHEMBL1140321, “Synthesis and biological evaluation of acyclic 3-[(2-hydroxyethoxy)methyl] analogues of antiviral furo- and pyrrolo[2,3-d]pyrimidine nucleosides” (J Med Chem, 2005).

Broadly, the EC50 is the concentration at which the effect is half-maximal. A high value points to a need for much substance. A word on the CC50: it is the concentration that lowers cell viability or growth by half.

Where only a bound is given, the exact number is not on record here.

Assay [1] has as its system HEL. The experiment in a line: Concentration required to inhibit herpes simplex virus type 2 induced cytopathogenicity in HEL cells by 50%. The class given is functional, cell-based. As to conditions: Homo sapiens.
For assay [2], the system named is HEL. The experiment in a line: Concentration required to inhibit vesicular stomatitis virus induced cytopathogenicity in HEL cells by 50%. The class given is functional, cell-based. The settings on record: Homo sapiens. On the technique in general: Protection from cytopathic effect is a common read-out in antiviral testing.
The test system of assay [3] is HEL. Nature of the assay: Concentration required to inhibit human cytomegalovirus strain AD169 induced cytopathogenicity in HEL cells by 50%. It is filed as functional, cell-based.
Assay [4] relates to CCRF-CEM. The experiment in a line: Concentration required to inhibit human immunodeficiency virus-2 (strain ROD) induced cytopathogenicity in CEM cells by 50%. It is filed as functional, cell-based. Put shortly:
(§1)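 Human CEM cells (~3 × 10^5 cells/cm³) were infected with 100 CCID50/mL of HIV-1(IIIB) or HIV-2(ROD) and seeded into wells with compound dilutions. After 4 days at 37 °C, HIV-induced giant-cell formation was examined microscopically and EC50 was taken as the concentration giving 50% inhibition.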

Assay [5] concerns HEL. Nature of the assay: Concentration required to inhibit human cytomegalovirus strain Davis induced cytopathogenicity in HEL cells by 50%. It is filed as functional, cell-based.
For assay [6], the system named is HEL. The experiment in a line: Concentration required to inhibit vaccinia virus induced cytopathogenicity in HEL cells by 50%. The class given is functional, cell-based. As to conditions: Homo sapiens.
For assay [7], the system named is HEL. Nature of the assay: Concentration required to inhibit Varicella-Zoster virus (strain OKA) induced cytopathogenicity in HEL cells by 50%. As to conditions: Homo sapiens. It is filed as functional, cell-based.
In assay [8] the test system is CCRF-CEM. The experiment in a line: Concentration required to inhibit human immunodeficiency virus-1 (strain IIIb) induced cytopathogenicity in CEM cells by 50%. The class given is functional, cell-based. The method, boiled down: as §1
The test system of assay [9] is HEL. Nature of the assay: Concentration required to inhibit herpes simplex virus type 1 induced cytopathogenicity in HEL cells by 50%. It is filed as functional, cell-based. The settings on record: Homo sapiens.
Assay [10] relates to HEL. Nature of the assay: Concentration required to inhibit Varicella-Zoster virus (strain 07/1) induced cytopathogenicity in HEL cells by 50%. It is filed as functional, cell-based. As to conditions: Homo sapiens.
Assay [11] deals with HEL. Nature of the assay: Concentration required to cause a microscopically visible alteration of cell morphology in HEL cells. The class given is functional. The settings on record: Homo sapiens.
For assay [12], the system named is HEL. Nature of the assay: Concentration required to inhibit cell proliferation in HEL cells by 50%. It is filed as functional. As to conditions: Homo sapiens.

With `CCCCCCCCCc1cc2cn(COCCO)c(O)nc-2n1`, the EC50 in assay [1] was greater than 80 µM; in assay [2] it was greater than 80 µM; in assay [3], greater than 16 µM; in assay [4] it was greater than 50 µM; in assay [5] it was greater than 16 µM; in assay [6], greater than 80 µM. Also, the EC50 in [7] was greater than 16 µM; in assay [8] it was greater than 50 µM; in assay [9] it was greater than 80 µM; in assay [10], greater than 16 µM. In assay [11], this compound registered an MCC greater than 80 µM.
`CCCCCCCCCCCc1cc2cn(COCCO)c(=O)nc2o1`: the EC50 was greater than 40 µM in assay [1]; greater than 40 µM in [2]; greater than 16 µM in [3]; greater than 250 µM in assay [4]; greater than 16 µM in [5]; greater than 40 µM in assay [6]. For the same compound, the EC50 was greater than 16 µM in [7], greater than 250 µM in [8], greater than 40 µM in [9] and greater than 16 µM in assay [10]. Further, half-maximal cytotoxicity in [12] (CC50) was put at 132 µM. Further, in assay [11], the MCC came to 80 µM.
On to `CCCCCCCCCCc1cc2cn(COCCO)c(O)nc-2n1`, for which the EC50 in assay [1] is greater than 16 µM; in assay [2], greater than 16 µM; in assay [3] it was 5.1 µM; in [4] it was greater than 10 µM; in assay [5], 1.8 µM; in assay [6], greater than 16 µM. Besides, the EC50 is 6.4 µM in [7], greater than 10 µM in assay [8], greater than 16 µM in [9] and 5.8 µM in assay [10]. The same compound registered a CC50 in assay [12] of 32 µM. Further, the MCC in assay [11] was found to be 80 µM.
As to `CCCCCCCc1cc2cn(COCCO)c(=O)nc2o1`, the EC50 in assay [1] is greater than 200 µM; in [2], greater than 200 µM; in [3] it was greater than 80 µM; in assay [4], greater than 50 µM; in assay [5] it was greater than 80 µM; in [6], greater than 200 µM. Also, the EC50 in [7] is greater than 80 µM; in assay [8] it was greater than 50 µM; in assay [9], greater than 200 µM; in assay [10] it was greater than 80 µM. Also, the CC50 in [12] is 140 µM. Besides, in assay [11], the MCC amounted to 400 µM.
Regarding `CCCCCCCCc1cc2cn(COCCO)c(O)nc-2n1`, the EC50 in assay [1] is greater than 80 µM; in assay [2], greater than 80 µM; in assay [3] it was greater than 16 µM; in assay [4] it was greater than 50 µM; in assay [5] it was greater than 16 µM; in [6], greater than 80 µM. Moreover, the EC50 in assay [7] was greater than 16 µM; in assay [8], greater than 50 µM; in assay [9], greater than 80 µM; in assay [10] it was greater than 16 µM. For the same compound, in assay [12], it took 65 µM to reach half-maximal cytotoxicity (CC50). The MCC in [11] is 80 µM.
With `CCCCCCCc1cc2cn(COCCO)c(O)nc-2n1`, the EC50 in [1] is greater than 200 µM; in assay [2], greater than 200 µM; in assay [3], greater than 400 µM; in assay [4], greater than 250 µM; in [5], 400 µM; in [6] it was greater than 200 µM. The EC50 is 149 µM in [7], greater than 250 µM in assay [8], greater than 200 µM in assay [9] and 156 µM in assay [10]. Also, the CC50 in [12] is 119 µM. The MCC in [11] was no less than 400 µM.
Turning to `CCCCCCC#Cc1cc2cn(COCCO)c(=O)nc2o1`, the EC50 is greater than 200 µM in assay [1]; greater than 200 µM in [2]; 40 µM in assay [3]; greater than 20 µM in assay [5]; greater than 200 µM in [6]; 100 µM in assay [7]. In addition, the EC50 in assay [8] is greater than 50 µM; in assay [9], greater than 200 µM; in assay [10] it was 100 µM. Further, the CC50 in assay [12] was greater than 50 µM. Moreover, the MCC in assay [11] is greater than 200 µM.
`CCCCc1cc2cn(COCCO)c(O)nc-2n1`: the concentration giving a half-maximal response (EC50) in assay [1] is greater than 400 µM; in [2], greater than 400 µM; in assay [3], greater than 400 µM; in assay [4], greater than 250 µM; in assay [5], greater than 400 µM; in [6], greater than 400 µM. Moreover, the EC50 is greater than 400 µM in [7], greater than 250 µM in [8], greater than 400 µM in assay [9] and greater than 400 µM in assay [10]. The same compound came in with a CC50 in [12] greater than 200 µM. Besides, the MCC in assay [11] was greater than 400 µM.
On to `CCCCCCc1cc2cn(COCCO)c(=O)nc2o1`, for which the EC50 in assay [1] is greater than 16 µM; in [2] it was greater than 16 µM; in assay [3], greater than 80 µM; in [4], greater than 50 µM; in assay [5], greater than 80 µM; in assay [6], greater than 16 µM. Moreover, the EC50 is 173 µM in assay [7], greater than 50 µM in assay [8], greater than 16 µM in [9] and 151 µM in assay [10]. For the same compound, the cytotoxic concentration (CC50) in assay [12] was greater than 200 µM. The compound further showed an MCC in assay [11] of no less than 400 µM.
